Data: ChEMBL document CHEMBL2146476, “Discovery of selective glucocorticoid receptor modulator MK-5932” (Bioorg Med Chem, 2011)
pKi: −log10 of the molar value. Active and inactive are the calls of the source. The rule behind the calls is not given here.

Tests used:
Liver microsomes [1] = assay: Drug metabolism in human liver microsomes assessed as metabolite M1 level up to 50 mins by LC-MS analysis; format: ADME, Microsome
Liver microsomes [2] = assay: Drug metabolism in human liver microsomes assessed as metabolite M2 level up to 50 mins by LC-MS analysis; format: ADME, Microsome
Liver microsomes [3] = assay: Drug metabolism in rat liver microsomes assessed as metabolite M2 level up to 50 mins by LC-MS analysis; format: ADME, Microsome
[4] = molecular target: T1, Glucocorticoid receptor (Homo sapiens) (UniProt P04150); assay: Transactivation activity at GR-mediated modulation of MMTV promoter activity in human A549 cells transfected with luciferase gene linked to MMTV promoter after 16 hrs by luciferase reporter gene assay; format: cell-based
T1 sequence (whole entry): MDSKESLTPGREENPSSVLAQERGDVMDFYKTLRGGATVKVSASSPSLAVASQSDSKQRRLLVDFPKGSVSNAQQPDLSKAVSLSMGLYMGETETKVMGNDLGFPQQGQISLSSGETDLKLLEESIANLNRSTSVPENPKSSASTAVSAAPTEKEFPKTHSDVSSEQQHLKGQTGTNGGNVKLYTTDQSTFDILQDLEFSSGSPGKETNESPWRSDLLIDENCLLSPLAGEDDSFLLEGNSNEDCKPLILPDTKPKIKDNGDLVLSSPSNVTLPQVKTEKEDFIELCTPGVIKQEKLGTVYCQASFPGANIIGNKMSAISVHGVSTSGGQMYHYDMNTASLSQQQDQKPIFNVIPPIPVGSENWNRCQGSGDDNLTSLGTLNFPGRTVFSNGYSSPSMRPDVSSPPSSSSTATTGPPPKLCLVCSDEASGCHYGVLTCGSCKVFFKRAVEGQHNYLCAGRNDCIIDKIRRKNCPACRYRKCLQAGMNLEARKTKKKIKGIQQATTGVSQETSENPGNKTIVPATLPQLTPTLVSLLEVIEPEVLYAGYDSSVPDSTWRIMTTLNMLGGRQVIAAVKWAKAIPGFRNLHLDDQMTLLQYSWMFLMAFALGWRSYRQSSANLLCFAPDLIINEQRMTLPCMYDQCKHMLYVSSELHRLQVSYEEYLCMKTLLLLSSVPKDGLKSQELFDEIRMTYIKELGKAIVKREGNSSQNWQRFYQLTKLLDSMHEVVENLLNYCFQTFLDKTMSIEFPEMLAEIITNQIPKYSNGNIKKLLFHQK
Outline: (§1)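 HeLa or A549 cells transiently transfected with a luciferase reporter under the MMTV promoter (two GREs), in 10% charcoal-stripped FBS. Compound exposure 16 h, then luciferase measured. Activity expressed as percent of the span between DMSO and dexamethasone controls. Mean of at least three runs.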

[5] = molecular target: T1, Glucocorticoid receptor (Homo sapiens); assay: Transactivation activity at GR-mediated modulation of MMTV promoter activity in human HeLa cells transfected with luciferase gene linked to MMTV promoter after 16 hrs by luciferase reporter gene assay; format: cell-based; outline: as §1
Liver microsomes [6] = assay: Drug metabolism in rat liver microsomes assessed as metabolite M3 level up to 50 mins by LC-MS analysis; format: ADME, Microsome
[7] = molecular target: T1, Glucocorticoid receptor (Homo sapiens); assay: Transactivation activity at GR-mediated modulation of MMTV promoter activity in human A549 cells transfected with luciferase gene linked to MMTV promoter after 16 hrs by luciferase reporter gene assay relative to dexamethasone; format: cell-based; outline: as §1
Rattus norvegicus [8] = assay: Antiinflammatory activity in oxazolone-induced Sprague-Dawley rat chronic dermatitis model at 0.3 to 60 mg/kg, po qd administered after 7 days of oxazolone sensitization measured after 4 to 5 hrs last post treatment on day 14; format: functional, organism-based
Outline: (§2)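 Intact 6-month-old female Sprague-Dawley rats sensitized with oxazolone on ventral abdomen on Day 0. One randomly selected ear challenged with oxazolone on Days 7 and 9, other ear given vehicle. Daily oral dosing for 7 d from Day 7, with 6-methylprednisolone or DEX as positive controls. Blood taken ~4-5 h after last dose for plasma insulin. Inflammation read as inter-ear thickness difference.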

[9] = molecular target: T1, Glucocorticoid receptor (Homo sapiens); assay: Transactivation activity at GR-mediated modulation of MMTV promoter activity in human HeLa cells transfected with luciferase gene linked to MMTV promoter after 16 hrs by luciferase reporter gene assay relative to dexamethasone; format: cell-based; outline: as §1
[10] = molecular target: T1, Glucocorticoid receptor (Homo sapiens); assay: Transrepression activity at glucocorticoid receptor in human LPS and TPA-stimulated U937 cells assessed as effect on glucocorticoid-induced TNFalpha repression by beta lactamase reporter gene assay; format: cell-based; details: U-937
Outline: (§3)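 U937 cells stably carrying a β-lactamase reporter driven by the human TNF-α promoter (-1083 to +182), in 5% charcoal-stripped FBS. Stimulated with 1 µg/mL LPS plus 50 ng/mL TPA, compound exposure 16 h. β-Lactamase read out. Activity expressed as percent of the span between DMSO and 100 nM dexamethasone controls. Mean of at least three runs.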

Liver microsomes [11] = assay: Drug metabolism in rat liver microsomes assessed as metabolite M1 level up to 50 mins by LC-MS analysis; format: ADME, Microsome
Liver microsomes [12] = assay: Drug metabolism in human liver microsomes assessed as metabolite M3 level up to 50 mins by LC-MS analysis; format: ADME, Microsome
Glucocorticoid receptor = molecular target: T2, Glucocorticoid receptor (Homo sapiens, UniProt P04150); assay: Displacement of [3H]-dexamethasone from human full length GR expressed in insect Sf21 cells
T2 sequence (P04150 whole entry): T1 sequence (whole entry)
Outline: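 Human full-length GR expressed in insect cells, incubated with compound and 3H-dexamethasone overnight at 4 °C. Bound radioactivity quantified after filtration capture. Nonspecific binding defined with excess unlabelled dexamethasone. Mean of at least two runs.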

Rattus norvegicus [13] = assay: Toxicity in oxazolone-induced Sprague-Dawley rat chronic dermatitis model assessed as increase in plasma insulin level at 0.3 to 60 mg/kg, po qd administered after 7 days of oxazolone sensitization measured after 4 to 5 hrs last post treatment on day 14; format: organism-based; parameters: route oral; details: in vivo; outline: as §2
[14] = molecular target: T1, Glucocorticoid receptor (Homo sapiens); assay: Transrepression activity at glucocorticoid receptor in human LPS and TPA-stimulated U937 cells assessed as effect on glucocorticoid-induced TNFalpha repression by beta lactamase reporter gene assay relative to dexamethasone; format: cell-based; details: U-937; outline: as §3

Drug metabolism (Liver microsomes [1]): Active | Drug metabolism (Liver microsomes [2]): Active | Drug metabolism (Liver microsomes [3]): Active | IP [4]: 186 nM | IP [5]: 153 nM | Drug metabolism (Liver microsomes [6]): Not Active | Emax [7]: 35% | Emax [9]: 23% | IP [10]: 131 nM | Drug metabolism (Liver microsomes [11]): Active | Drug metabolism (Liver microsomes [12]): Active | pKi (Glucocorticoid receptor): 8.52 | Emax [14]: 73%
Structure (SMILES): C[C@]12Cc3cnn(-c4ccc(F)cc4)c3C=C1CC[C@@]2(O)CCc1ccc(F)cc1C(N)=O
Activity (Rattus norvegicus [8]): Active | Activity (Rattus norvegicus [13]): Non-toxic
